Screening data as filed in PubChem.
MT1-MMP act inh: MT1-MMP (human) activation inhibition. P50281. HT1080 RFP-PRO-GFP cells, GFP/RFP ratio fluorescence, overnight; percent of plate control window, DMSO zero. GFP/RFP ratio change, % at 20 µM. 0.061% of 360,000 active;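 active = GFP/RFP ratio change of at least 30% with cell ATP level not reduced by more than half and red fluorescence within 50% of control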
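Material: RFP-PRO-GFP reporter HT1080 cells. Dosing: single-point 20 µM compound, 1% DMSO. Controls: DMSO and RFP-L50D-GFP cell wells. Timing: cells overnight before dosing, compound overnight, 37 °C, 5% CO2. Measure: GFP/RFP fluorescence ratio.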
Myeloid diff 2: compounds promoting myeloid differentiation | AID 624256 | ER-HoxA9 myeloid progenitors, lysozyme-GFP differentiation, flow cytometry | calls only at 10 µM | 1% of 360,000 active;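 active = normalized GFP-positive differentiation at or above the plate's own cutoff, the solvent-only control mean plus 3 SD; inconclusive = no clear call, values can overlap the other calls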;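 also: cells exposed to compound for four days before flow analysis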
SENP1 FRET inh: inhibitors of human SENP1 SUMO protease catalytic domain. 0.21% of 360,000 active. Q9P0U3. recombinant SENP1 catalytic domain, CyPet-SUMO1-YPet FRET cleavage. inhibition, % at 10 µM;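 active = inhibition at least 30% at 10 µM, raw YFP signal under a set limit, fluorescence ratio 0.5 to 1.5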;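 also: 0% = enzyme with DMSO and 100% = no enzyme wells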
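Compound: 10 µM single point, 0.5% DMSO; Test system: hSENP1 catalytic domain, recombinant; Timing: 50 min reaction at room temperature; Technique: FRET, CFP and YFP emission; Control set: no-enzyme wells low, DMSO-plus-enzyme wells high control.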
MIN6 prolif: inducers of beta-cell replication in MIN6 cells | MIN6 cells proliferation, ATPlite luminescence, 48 h; cells starved in 0.2% serum; 100% = growth in 10% serum | proliferation, % at 10 µM | 0.29% of 330,000 active | AID 2380;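 active = compounds whose signal lies at least 3.5 SD above the mean of all wells on their plate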;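 also: 0% = DMSO-treated cells in low-serum medium and 100% = 10% serum control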
CendR NRP1 mod: alters CendR peptide binding to human NRP-1 | FAM-RPARPAR peptide binding to NRP-1, fluorescence polarization | inhibition, % at 25 µM | O14786 | 0.85% of 360,000 active | AID 602438;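 active = inhibition or corrected inhibition above about 18%, plus a signal ratio from 0.5 to 1.5, limit read from the data, passing the limit was not always enough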
Target sequence (O14786 whole entry, looked up): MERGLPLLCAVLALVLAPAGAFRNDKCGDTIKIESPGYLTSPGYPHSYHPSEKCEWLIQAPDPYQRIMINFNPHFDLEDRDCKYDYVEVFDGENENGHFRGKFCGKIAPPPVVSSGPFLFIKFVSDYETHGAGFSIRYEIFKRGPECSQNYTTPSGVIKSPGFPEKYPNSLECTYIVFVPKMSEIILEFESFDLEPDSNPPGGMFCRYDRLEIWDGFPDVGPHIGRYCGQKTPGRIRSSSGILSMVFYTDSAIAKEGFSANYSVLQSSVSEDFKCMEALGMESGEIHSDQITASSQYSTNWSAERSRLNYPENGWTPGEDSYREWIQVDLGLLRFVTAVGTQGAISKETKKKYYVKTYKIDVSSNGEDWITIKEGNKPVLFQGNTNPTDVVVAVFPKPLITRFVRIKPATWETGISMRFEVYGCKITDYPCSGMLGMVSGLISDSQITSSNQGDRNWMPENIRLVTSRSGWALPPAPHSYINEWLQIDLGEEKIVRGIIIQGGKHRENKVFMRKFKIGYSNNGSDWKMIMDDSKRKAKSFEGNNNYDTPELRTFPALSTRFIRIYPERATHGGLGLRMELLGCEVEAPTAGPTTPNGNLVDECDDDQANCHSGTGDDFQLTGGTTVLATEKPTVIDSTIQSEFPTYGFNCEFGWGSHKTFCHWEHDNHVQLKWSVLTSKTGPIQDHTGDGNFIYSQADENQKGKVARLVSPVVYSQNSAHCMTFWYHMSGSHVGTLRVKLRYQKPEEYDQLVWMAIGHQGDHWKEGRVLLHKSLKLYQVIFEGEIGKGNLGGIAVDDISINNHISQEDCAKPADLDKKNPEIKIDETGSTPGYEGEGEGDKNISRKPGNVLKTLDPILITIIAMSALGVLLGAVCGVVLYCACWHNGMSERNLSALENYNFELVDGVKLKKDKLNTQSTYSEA
DAGLB inh: blocks human DAGLB lipase activity | Q8NCG7 | AID 504411 | 0.059% of 340,000 active | HEK293T DAGLB membrane lysate, EnzChek fluorogenic substrate | inhibition, % at 5.17 µM; in the data active = inhibition above about 34%;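 also: 0% = enzyme with vehicle and 100% = wells lacking enzyme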
Numbers without * were called inactive; i = inactive; ? = inconclusive; . = not tested or not shown; + = active, no number. A selection: hits, their analogues and other compounds. The true share with any hit is near 2.4%.

SMILES	MT1-MMP act inh	Myeloid diff 2	SENP1 FRET inh	MIN6 prolif	CendR NRP1 mod	DAGLB inh
CCCc1nnc(SCC(=O)N2CCCC(C)C2)n1CC1CCCO1 (stereo unspecified)	-6	i	-1	0	5	3
CC(C)(C)C(=O)c1sc2nc(-c3cccs3)cc(C(F)(F)F)c2c1N	-213	+	-28	-4	-26	-2
COc1ccc([C@H]2CC(=O)C=C(c3ccc4c(c3)OCCO4)C2)cc1	3	i	1	-2	26*	-10
CCN(CC)c1ccc(C(=C2C=CC(=[N+](CC)CC)C=C2)c2ccccc2)cc1	-34	?	1	.	-1	-13
CSCC[C@H](NC(=O)OC(C)(C)C)C(=O)N1CCC(C(=O)NCC(=O)Nc2ccc(C)cc2)CC1	3	i	1	-1	-6	0
Cc1sc2nc(COC(=O)c3cccc(S(=O)(=O)N(C)c4ccccc4)c3)[nH]c(=O)c2c1C	-31	+	-47	-3	-82	7
O=C1CCN(CCc2ccccc2)CCN1CCSc1ccc(Br)cc1	5	i	1	-5	23*	-2
CCc1ccc2nc3nc(C)cc(C)c3c(N)c2c1	-51	+	-21	-4	-20	2
COc1ccc([C@H]2Cc3cccc(O)c3C(=O)O2)cc1O	-4	i	0	8	31*	-2
Cc1cccc2nc(CSc3nnc(N)s3)cn12	-4	i	-14	0	-2	-2
Cc1ccc(S(=O)(=O)N2C[C@H]3n4c(=O)ccc(=O)n4C[C@H](OC(=O)NC4CC4)[C@@]3(O)C2)cc1	-2	+	2	.	0	-4
S=C(NCCc1cnc[nH]1)NC1CCCC1	2	i	2	-4	-19	-3
C=CCN1c2ccccc2[C@]23C[C@@H](C(=O)OC)N=C2NC(C(=O)OC)=C(C(=O)OC)[C@H]13	-7	i	-3	-2	33*	-1
Cc1nnc(N2CCC(C(=O)N3CCCCC3)CC2)c2nn(-c3ccc(Cl)cc3)c(C)c12	0	?	2	-3	4	-2
CCC(C)Nc1nc(N)c([N+](=O)[O-])c(Nc2cc(OC)ccc2OC)n1 (stereo unspecified)	0	i	1	-3	52*	2
O=S(=O)(NCc1ccccc1)c1ccc(S(=O)(=O)N(Cc2ccccn2)Cc2ccco2)cc1	-2	i	1	1	38*	-5
CCn1c(SCC(=O)NNC(=O)c2ccc(C)cc2)nnc1-c1ccco1	-1	i	2	-2	4	.
CC#Cc1cc2c(cc1O)CCC1C2CCC2(C)C(O)CCC12 (stereo unspecified)	-4	?	-40	.	-4	2
CC(Nc1[nH]c(=O)n(C)c(=O)c1N=O)c1ccccc1 (stereo unspecified)	-2	i	-3	3	1	-1
CCOC(=O)N1CCN(C(=O)c2cccc(F)c2)CC1	0	i	0	-3	5	0
CCOC(=O)c1c(NC(=O)CSc2nc3ccccc3s2)sc(C)c1C	.	+	1	-6	0	-14
Cc1ccc(S(=O)(=O)N2[C@@H](CO)CO[C@H]2CC(=O)OCc2ccccc2)cc1	9	i	-1	.	1	.
COc1ccc(-c2csc(NC(CO)c3nc4ccccc4n3CCCO)n2)cc1 (stereo unspecified)	3	i	1	-2	26*	1
CCCCCc1c(C)nc(Nc2ccccc2)[nH]c1=O	-1	i	3	-1	38*	-1
CC1CCN(C(=O)C2CCC(CNS(=O)(=O)c3cccc4cccnc34)CC2)CC1 (stereo unspecified)	-3	i	1	-4	-3	-2
SMILES	MT1-MMP act inh	Myeloid diff 2	SENP1 FRET inh	MIN6 prolif	CendR NRP1 mod	DAGLB inh
CCCNC(=S)Nc1cccc(C(F)(F)F)c1	-1	i	3	-3	25*	2
CC1CC(=O)Nc2cc([N+](=O)[O-])ccc2N1 (stereo unspecified)	-13	i	2	-4	32*	1
COCc1c(C(=O)N2CCN(Cc3ccc4c(c3)OCO4)CC2)oc2ccccc12	-2	i	-1	-2	26*	-3
CCCCC(=O)N1CCCC(C(=O)OCC)C1 (stereo unspecified)	.	+	-1	-4	-4	3
CCOC(=O)CNC(=O)N1CCCC(C(=O)c2ccccc2SC)C1 (stereo unspecified)	-1	i	1	-4	10	-2
COc1cc(NC(=S)Nc2cccc(Cl)c2Cl)c(OC)cc1Cl	9	i	-1	-6	2	1
CCCCNc1c(-c2cccc(OC)c2)nc2nc(C)cc(C)n12	-4	i	-2	.	-6	.
O=S(=O)(Nc1nc2ccccc2nc1NCc1ccco1)c1ccccc1	-3	+	-41	0	-26	2
COc1ccc(CNCCNC(=O)c2nonc2N)cc1OC	-3	+	2	-2	0	-2
Cc1cc(N=Nc2c(O)c3ccccc3[nH]c2=O)ccc1N=Nc1ccc(C(=O)N(C)C)cc1	2	i	-2	1	23*	1
CCCCn1c(/C=N/Nc2nc3ccccc3[nH]2)nc2ccccc21	7	+	0	0	-3	4
CCOCCn1ccc2c(OCC(=O)Nc3ccc(OC)cc3OC)cccc2c1=O	8	+	1	0	4	0
O=C(Nc1ccccc1N1CCN(c2ccccc2)CC1)c1ccccc1	-2	i	1	-1	4	-16
O=C(CNC(=O)c1ccncc1)Nc1ccc(F)c(F)c1	0	?	-1	-1	3	-3
Cc1c(O)c2c3c(cccc3c1O)C(=O)N(c1ccccc1)C2=O	-235	i	-32	.	-5	-10
Cc1cc(C)c(OCC(=O)OC(C)C(=O)NC2CC2)c(C)c1 (stereo unspecified)	-3	i	2	0	-17	0
CCCCC(c1nnnn1CCOC)N1CCN(Cc2ccccc2)CC1 (stereo unspecified)	-3	i	1	-1	5	-1
c1ccc2c3c([nH]c2c1)C1(CCCCC1)NCC3	3	i	-7	2	-3	2
CCCc1nc(SCC(=O)N2CCC(Cc3ccccc3)CC2)c2c(=O)n(C)c(=O)n(C)c2n1	-3	+	1	-7	-8	1
O=c1c(/C=C(\O)c2ccc(F)cc2)nc2ccccc2n1-c1ccccc1	-82	+	-15	-2	-50	-5
O=c1[nH]c(=O)n(C2OC(CO)C(O)C2O)c2c1CCCC2 (stereo unspecified)	-2	i	0	.	23*	.
